The IC50 is the concentration that gives 50% inhibition. Broadly, the half-life is the time in which the quantity being followed falls by half. Low readings indicate rapid decline, high ones slow decline. Usually AUC(0-inf) stands for the area under the concentration-time curve extrapolated to infinity.

The structures appear in SMILES notation. Calls of active or inactive are those of the source. No cut-off for these calls is given here.

Consider 2 compounds from ChEMBL document CHEMBL5649170, “Sustained microglial depletion with CSF1R inhibitor impairs parenchymal plaque development in an Alzheimer's disease model” (Nat Commun, 2019).

Data set [1] in a line: Drug concentration in 5XFAD mouse plasma at 75 ppm administered as rodent chow starting from 1.5 months and measured after 5 months. It counts as ADME, cell-free. The note with it: route po, time 3.5 months. Put shortly: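 WT or 5xFAD mice were fed PLX3397 in AIN-76A chow at 600 ppm or 75 ppm from 1.5 to 5 months of age. Terminal brain and plasma drug concentrations were determined at study end.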

Data set [2] has as its system Mus musculus. In words: Antialzheimer activity in wildtype mouse assessed as number of Iba positive cells per FOV in somatosensory cortex at 1200 ppm administered as rodent chow starting from 1.5 months and measured after 7 months (reference value: 371 to 472). It counts as functional. The conditions noted are these: route po, time 5.5 months, 4015 h.
A short description of data set [3]: Effect on ccl6 gene expression in 5XFAD mouse hippocampus at 1200 ppm administered as rodent chow starting from 1.5 months and measured after 7 months by RNA-Seq analysis (reference value: 5.688 to 8.240 RPKM). Format: functional. The conditions noted are these: route po, time 5.5 months, 4015 h.
The target of data set [4] is Death-associated protein kinase 1 (Homo sapiens, UniProt P53355). In words: Inhibition of DAPK1 (unknown origin).
The nature of data set [5]: Toxicity in wildtype mouse assessed as time spent in closed arm at 1200 ppm administered as rodent chow for 10 to 24 weeks by Elevated plus maze test (reference value: 73.3 to 220.6 sec). The conditions noted are these: in vivo, po, time 10-24 weeks.
Data set [6] addresses Mitogen-activated protein kinase kinase kinase kinase 5 (Homo sapiens, UniProt Q9Y4K4). The data set can be described thus: Inhibition of MAP4K5 (unknown origin).
Data set [7] can be described thus: Half-life in male rat at 1.13 mg/kg, iv administered as single dose. Format: ADME, organism-based. The note with it: in vivo.
Data set [8] relates to Mus musculus. In words: Effect on APP processing pathway in 5XFAD mouse assessed as C83 protein signal intensity in cortex at 1200 ppm administered as rodent starting from 1.5 months and measured after 7 months (reference value: 37.776 to 172.037 %). It counts as functional. The note with it: route po, time 5.5 months, 4015 h.
Data set [9] is described as follows: Effect on Ctsz gene expression in wild type mouse thalamus at 1200 ppm administered as rodent chow starting from 1.5 months and measured after 7 months by RNA-Seq analysis (reference value: 13.234 to 17.920 RPKM). It counts as functional. The note with it: route po, time 5.5 months, 4015 h.
Data set [10] has as its target Homeodomain-interacting protein kinase 1 (Homo sapiens, UniProt Q86Z02). In words: Inhibition of HIPK1 (unknown origin).
For data set [11], the system named is Mus musculus. In words: Antialzheimer activity in 5XFAD mouse assessed as number of GFAP positive cell per FOV in retro spinal cortex at 1200 ppm administered as rodent chow for 10 to 24 weeks by immunolabelling based confocal microscopic analysis (reference value: 217 to 477). It counts as functional. The note with it: route po, time 10-24 weeks.
The target of data set [12] is Tyrosine-protein kinase Yes (Homo sapiens, UniProt P07947). The data set can be described thus: Inhibition of YES1 (unknown origin).
Chain of Tyrosine-protein kinase Yes (P07947 whole entry): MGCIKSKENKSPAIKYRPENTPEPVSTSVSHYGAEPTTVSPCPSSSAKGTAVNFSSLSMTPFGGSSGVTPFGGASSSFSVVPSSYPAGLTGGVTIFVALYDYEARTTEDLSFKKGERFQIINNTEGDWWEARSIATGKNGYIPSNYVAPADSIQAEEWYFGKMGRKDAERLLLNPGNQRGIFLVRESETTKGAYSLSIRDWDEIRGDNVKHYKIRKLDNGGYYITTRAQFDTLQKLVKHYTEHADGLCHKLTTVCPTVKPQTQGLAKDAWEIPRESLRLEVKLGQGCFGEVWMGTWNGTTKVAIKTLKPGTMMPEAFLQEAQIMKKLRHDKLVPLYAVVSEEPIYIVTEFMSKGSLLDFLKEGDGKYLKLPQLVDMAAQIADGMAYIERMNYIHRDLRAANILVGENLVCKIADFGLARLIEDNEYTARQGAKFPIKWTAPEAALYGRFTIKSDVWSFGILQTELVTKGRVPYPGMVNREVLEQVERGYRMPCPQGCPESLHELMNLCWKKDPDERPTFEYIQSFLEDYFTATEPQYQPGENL
For data set [13], the target named is Epidermal growth factor receptor (Homo sapiens, UniProt P00533). The data set can be described thus: Inhibition of EGFR (unknown origin).
A further data set has as its target SRSF protein kinase 1 (Homo sapiens, UniProt Q96SB4). In words: Inhibition of SRPK1 (unknown origin).
Data set [14] can be described thus: Effect on Zfp286 gene expression in wildtype mouse hippocampus assessed as percent change in Reads Per kilo base per Million mapped reads at 1200 ppm administered as rodent chow starting from 1.5 months and measured after 7 months by RNA-Seq analysis (reference value: 85.126 to 114.292 %). It counts as functional. The note with it: route po, time 5.5 months, 4015 h.

Data set [15] has as its target Cyclin-dependent kinase 5/CDK5 activator 1 (Homo sapiens, UniProt Q00535). The data set can be described thus: Inhibition of CDK5_p25 (unknown origin). It counts as protein-complex assay.
For another data set, the target named is Aurora kinase C (Homo sapiens, UniProt Q9UQB9). The data set can be described thus: Inhibition of AURKC (unknown origin).
The target of data set [16] is Mitogen-activated protein kinase 3 (Homo sapiens, UniProt P27361). The data set can be described thus: Inhibition of MAPK3 (unknown origin).
Chain of Mitogen-activated protein kinase 3 (P27361 whole entry): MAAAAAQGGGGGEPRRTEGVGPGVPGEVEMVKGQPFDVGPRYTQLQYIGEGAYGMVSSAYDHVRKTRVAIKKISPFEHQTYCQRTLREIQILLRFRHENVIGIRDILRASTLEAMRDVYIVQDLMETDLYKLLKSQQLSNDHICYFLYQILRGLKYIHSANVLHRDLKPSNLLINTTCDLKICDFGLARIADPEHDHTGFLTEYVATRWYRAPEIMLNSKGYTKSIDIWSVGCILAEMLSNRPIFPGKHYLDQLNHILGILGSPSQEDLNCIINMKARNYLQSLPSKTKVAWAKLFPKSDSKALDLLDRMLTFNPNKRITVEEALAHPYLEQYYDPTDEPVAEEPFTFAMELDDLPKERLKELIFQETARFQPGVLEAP
Data set [17] concerns Mus musculus. The data set can be described thus: Antialzheimer activity in 5XFAD mouse assessed as amyloidbeta42 level in detergent soluble cortex fraction measured per microgram protein at 1200 ppm administered as rodent chow starting from 1.5 months and measured after 4 months by ELISA (reference value: 0 to 0.063 pg). The note with it: route po, time 2.5 months, 1825 h. It counts as functional. Put shortly: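 PLX5622 at 1200 ppm in chow given to 5xFAD mice from 1.5 months to 4 or 7 months of age; cortex and thalamus homogenized in TPER (detergent-soluble), pellets re-homogenized in 70% formic acid and spun 100,000 g, 1 h, 4 °C (insoluble); protein by Bradford/Lowry; Aβ species measured by Meso Scale electrochemiluminescence immunoassay, normalized to protein; n = 7–8 per group at 7 months.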
A general note: In an ELISA, binding on a coated surface is turned into a signal by an enzyme label.

A short description of data set [18]: Effect on Siglech gene expression in 5XFAD mouse cortex at 1200 ppm administered as rodent chow starting from 1.5 months and measured after 7 months by RNA-Seq analysis (reference value: 5.048 to 7.930 RPKM). Format: functional. The conditions noted are these: route po, time 5.5 months, 4015 h.
The target of data set [19] is Proto-oncogene tyrosine-protein kinase receptor Ret (Homo sapiens, UniProt P07949). The data set can be described thus: Inhibition of RET (unknown origin).
The nature of data set [20]: Effect on Cst7 gene expression in 5XFAD mouse hippocampus at 1200 ppm administered as rodent chow starting from 1.5 months and measured after 7 months by RNA-Seq analysis (reference value: 14.615 to 34.909 RPKM). It counts as functional. The conditions noted are these: route po, time 5.5 months, 4015 h.
Data set [21] can be described thus: AUC (0 to infinity) in male rat at 45 mg/kg, po administered as single dose via gavage. The note with it: in vivo. It counts as ADME, organism-based.
Data set [22] is described as follows: Toxicity in wildtype mouse assessed as time in platform zone at 1200 ppm administered as rodent chow for 10 to 24 weeks by Morris water maze test (reference value: 0 to 2.7 sec). The note with it: in vivo, po, time 10-24 weeks.
For data set [23], the target named is Serine/threonine-protein kinase MRCK alpha (Homo sapiens, UniProt Q5VT25). In words: Inhibition of CDC42_BPA (unknown origin).
Data set [24] in a line: Effect on Dync1i1 gene expression in wildtype mouse hippocampus assessed as percent change in Reads Per kilo base per Million mapped reads at 1200 ppm administered as rodent chow starting from 1.5 months and measured after 7 months by RNA-Seq analysis (reference value: 96.347 to 105.024 %). It counts as functional. The conditions noted are these: route po, time 5.5 months, 4015 h.

Data set [25] in a line: Drug concentration in 5XFAD mouse brain at 1200 ppm administered as rodent chow for 180 days. Format: ADME, tissue-based. The conditions noted are these: route po, time 180 day, read-out: Ct.
Data set [26] in a line: Effect on Spi1 gene expression in wild type mouse hippocampus at 1200 ppm administered as rodent chow starting from 1.5 months and measured after 7 months by RNA-Seq analysis (reference value: 1.111 to 1.682 RPKM). Format: functional. The note with it: route po, time 5.5 months, 4015 h.
Data set [27] in a line: Toxicity in wildtype mouse assessed as time spent in perimeter zone at 1200 ppm administered as rodent chow for 10 to 24 weeks by Open field test (reference value: 223.8 to 267.6 sec). The conditions noted are these: in vivo, po, time 10-24 weeks.
The target of data set [28] is Dual specificity protein kinase CLK2 (Homo sapiens, UniProt P49760). In words: Inhibition of CLK2 (unknown origin).
The target in another data set is Aurora kinase A (Homo sapiens, UniProt O14965). The data set can be described thus: Inhibition of AURKA (unknown origin).
Chain of Aurora kinase A (O14965 whole entry): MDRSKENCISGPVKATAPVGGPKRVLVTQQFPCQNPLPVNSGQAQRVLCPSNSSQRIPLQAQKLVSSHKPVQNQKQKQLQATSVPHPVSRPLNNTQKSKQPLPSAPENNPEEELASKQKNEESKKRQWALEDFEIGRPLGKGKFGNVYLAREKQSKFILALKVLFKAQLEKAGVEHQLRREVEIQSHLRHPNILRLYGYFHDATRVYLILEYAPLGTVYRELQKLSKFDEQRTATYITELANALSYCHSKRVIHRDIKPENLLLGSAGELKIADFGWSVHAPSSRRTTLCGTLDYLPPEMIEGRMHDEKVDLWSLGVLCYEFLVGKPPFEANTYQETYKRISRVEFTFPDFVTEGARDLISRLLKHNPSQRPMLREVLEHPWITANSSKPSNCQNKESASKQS
Data set [29] deals with Serine/threonine-protein kinase TBK1 (Homo sapiens, UniProt Q9UHD2). The data set can be described thus: Inhibition of TBK1 (unknown origin).
Chain of Serine/threonine-protein kinase TBK1 (Q9UHD2 whole entry): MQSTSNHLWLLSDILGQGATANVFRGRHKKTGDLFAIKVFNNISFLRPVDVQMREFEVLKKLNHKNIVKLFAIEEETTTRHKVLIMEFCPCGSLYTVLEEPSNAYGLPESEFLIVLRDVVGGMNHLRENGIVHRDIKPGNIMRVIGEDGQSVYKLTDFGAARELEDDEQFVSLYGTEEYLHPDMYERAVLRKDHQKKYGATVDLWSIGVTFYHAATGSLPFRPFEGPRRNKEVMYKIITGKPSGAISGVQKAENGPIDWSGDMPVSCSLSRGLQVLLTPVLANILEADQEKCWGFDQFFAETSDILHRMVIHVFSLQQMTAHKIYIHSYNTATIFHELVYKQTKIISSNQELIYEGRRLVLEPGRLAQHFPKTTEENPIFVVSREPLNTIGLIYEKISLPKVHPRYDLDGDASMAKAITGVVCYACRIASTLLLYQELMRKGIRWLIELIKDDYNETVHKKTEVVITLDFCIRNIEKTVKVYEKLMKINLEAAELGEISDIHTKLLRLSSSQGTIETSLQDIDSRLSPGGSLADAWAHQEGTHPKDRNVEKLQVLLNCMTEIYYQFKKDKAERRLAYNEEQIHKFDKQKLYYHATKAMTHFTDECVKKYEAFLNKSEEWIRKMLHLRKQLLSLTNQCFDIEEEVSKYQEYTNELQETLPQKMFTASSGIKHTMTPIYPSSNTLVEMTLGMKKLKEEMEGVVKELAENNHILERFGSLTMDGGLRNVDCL
Data set [30] deals with Mus musculus. In words: Prevention of Gabrb2 gene downregulation in 5XFAD mouse hippocampus at 1200 ppm administered as rodent chow starting from 1.5 months and measured after 7 months by Nanostring analysis. Format: functional, tissue-based. The conditions noted are these: route po, time 5.5 months.

Chain of Mitogen-activated protein kinase kinase kinase kinase 5 (Q9Y4K4 whole entry): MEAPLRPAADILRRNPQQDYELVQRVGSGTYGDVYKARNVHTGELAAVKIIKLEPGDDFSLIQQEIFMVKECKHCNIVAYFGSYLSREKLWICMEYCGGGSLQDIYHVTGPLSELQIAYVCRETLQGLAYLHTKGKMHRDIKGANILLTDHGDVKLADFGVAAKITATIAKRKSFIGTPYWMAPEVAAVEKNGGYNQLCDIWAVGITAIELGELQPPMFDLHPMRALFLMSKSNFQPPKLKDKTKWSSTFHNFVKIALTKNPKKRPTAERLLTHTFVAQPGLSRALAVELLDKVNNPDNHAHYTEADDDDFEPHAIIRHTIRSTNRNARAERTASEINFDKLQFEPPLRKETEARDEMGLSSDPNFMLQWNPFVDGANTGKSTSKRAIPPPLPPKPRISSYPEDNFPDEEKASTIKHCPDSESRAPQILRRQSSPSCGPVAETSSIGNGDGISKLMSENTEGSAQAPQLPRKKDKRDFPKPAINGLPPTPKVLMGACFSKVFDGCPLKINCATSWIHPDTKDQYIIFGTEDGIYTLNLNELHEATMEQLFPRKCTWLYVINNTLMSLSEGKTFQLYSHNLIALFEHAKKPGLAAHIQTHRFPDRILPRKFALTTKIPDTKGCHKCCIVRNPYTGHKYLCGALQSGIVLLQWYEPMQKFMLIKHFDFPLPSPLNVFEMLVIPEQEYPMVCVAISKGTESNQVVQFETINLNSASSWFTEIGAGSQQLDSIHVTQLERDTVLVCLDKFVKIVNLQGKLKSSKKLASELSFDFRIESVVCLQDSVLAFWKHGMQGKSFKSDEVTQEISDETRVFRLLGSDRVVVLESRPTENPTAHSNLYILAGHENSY
Chain of SRSF protein kinase 1 (Q96SB4 whole entry): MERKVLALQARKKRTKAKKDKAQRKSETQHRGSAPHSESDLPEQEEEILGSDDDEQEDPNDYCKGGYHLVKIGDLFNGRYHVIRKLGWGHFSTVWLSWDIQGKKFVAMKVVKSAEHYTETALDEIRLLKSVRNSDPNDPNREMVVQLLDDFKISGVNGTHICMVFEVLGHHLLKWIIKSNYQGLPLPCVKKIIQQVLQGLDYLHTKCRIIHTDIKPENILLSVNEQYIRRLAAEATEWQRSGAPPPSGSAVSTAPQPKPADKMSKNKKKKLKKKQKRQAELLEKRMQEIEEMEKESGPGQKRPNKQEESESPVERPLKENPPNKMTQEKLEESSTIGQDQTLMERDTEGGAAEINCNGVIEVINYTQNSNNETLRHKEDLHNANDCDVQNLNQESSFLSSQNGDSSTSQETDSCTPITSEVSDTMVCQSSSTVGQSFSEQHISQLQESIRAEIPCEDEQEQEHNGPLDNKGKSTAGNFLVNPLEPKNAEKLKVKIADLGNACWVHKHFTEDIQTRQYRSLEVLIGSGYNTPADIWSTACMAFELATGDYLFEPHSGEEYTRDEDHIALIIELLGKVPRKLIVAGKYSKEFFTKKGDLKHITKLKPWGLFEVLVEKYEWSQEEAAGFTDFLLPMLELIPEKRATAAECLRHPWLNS
Chain of Homeodomain-interacting protein kinase 1 (Q86Z02 whole entry): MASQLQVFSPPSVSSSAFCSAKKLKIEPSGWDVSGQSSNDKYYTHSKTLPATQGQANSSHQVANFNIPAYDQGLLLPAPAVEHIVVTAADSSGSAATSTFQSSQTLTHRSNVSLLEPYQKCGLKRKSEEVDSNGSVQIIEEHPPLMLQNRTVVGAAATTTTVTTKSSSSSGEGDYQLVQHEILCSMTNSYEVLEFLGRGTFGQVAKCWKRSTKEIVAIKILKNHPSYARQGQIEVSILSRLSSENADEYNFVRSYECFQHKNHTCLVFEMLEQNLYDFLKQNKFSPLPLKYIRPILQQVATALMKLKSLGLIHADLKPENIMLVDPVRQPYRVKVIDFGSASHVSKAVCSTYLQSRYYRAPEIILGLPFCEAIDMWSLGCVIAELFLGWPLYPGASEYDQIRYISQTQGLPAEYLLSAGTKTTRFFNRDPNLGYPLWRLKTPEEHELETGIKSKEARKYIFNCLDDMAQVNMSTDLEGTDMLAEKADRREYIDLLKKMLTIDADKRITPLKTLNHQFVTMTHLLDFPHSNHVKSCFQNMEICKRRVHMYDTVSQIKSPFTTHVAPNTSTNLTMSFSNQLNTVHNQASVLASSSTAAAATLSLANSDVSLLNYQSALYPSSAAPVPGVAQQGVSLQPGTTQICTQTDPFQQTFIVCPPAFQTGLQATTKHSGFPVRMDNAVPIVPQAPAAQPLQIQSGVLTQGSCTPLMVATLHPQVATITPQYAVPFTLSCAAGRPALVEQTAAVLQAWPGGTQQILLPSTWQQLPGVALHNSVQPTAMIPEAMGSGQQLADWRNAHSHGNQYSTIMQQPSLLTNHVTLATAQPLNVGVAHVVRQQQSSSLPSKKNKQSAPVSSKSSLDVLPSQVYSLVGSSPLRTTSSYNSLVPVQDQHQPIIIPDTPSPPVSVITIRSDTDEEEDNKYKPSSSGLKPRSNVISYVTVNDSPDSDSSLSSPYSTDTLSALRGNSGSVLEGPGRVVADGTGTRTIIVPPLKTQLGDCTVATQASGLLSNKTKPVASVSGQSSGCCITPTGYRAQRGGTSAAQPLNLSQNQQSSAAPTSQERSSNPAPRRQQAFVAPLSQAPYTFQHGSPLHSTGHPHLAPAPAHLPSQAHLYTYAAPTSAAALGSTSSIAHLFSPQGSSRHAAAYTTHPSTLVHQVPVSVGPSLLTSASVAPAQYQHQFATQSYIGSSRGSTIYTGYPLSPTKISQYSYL

`FC(F)(F)c1ccc(CNc2ccc(Cc3c[nH]c4ncc(Cl)cc34)cn2)cn1` [PEXIDARTINIB] displayed a concentration at 2555 h in [1] of 15 µM.

For the compound `COc1ncc(F)cc1CNc1ccc(Cc2c[nH]c3ncc(C)cc23)c(F)n1` [PLX-5622], the Activity with Mus musculus [2] is 1; in [3] it was 0.488 RPKM; in the data set with Mus musculus [8], 70.442%; in data set [9], 11.055 RPKM; in the data set on Mus musculus [11], 92; in data set [14], 76.544%. The Activity in the data set on Mus musculus [17] is reported as 0.006 pg; in data set [18], 0.14 RPKM; in [20], 2.289 RPKM; in data set [24], 81.186%; in data set [26], 0.055 RPKM. In addition, the IC50 (in data set [4]; in [6]; in [10]; in data set [12]; in data set [13]; against SRSF protein kinase 1) was greater than 1000 nM throughout. The IC50 in data set [15] is greater than 1000 nM; against Aurora kinase C it was 1000 nM; in data set [16], greater than 1000 nM; in data set [19], greater than 1000 nM; in data set [23], greater than 1000 nM; in [28], greater than 1000 nM. The IC50 (against Aurora kinase A; in data set [29]) was greater than 1000 nM in each case. Also, the Time in data set [5] is 90.5 s; in data set [22], 0.4 s; in [27], 178.5 s. For the same compound, the half-life in data set [7] was 2.3 h. In [21], the AUC(0-inf) came out at 99600 ng·h/mL. In addition, the concentration at 4320 h in data set [25] is 2390 ng/mL. The outcome in the data set on Mus musculus [30] was Active.
